According to ChEMBL document CHEMBL1671781, “Discovery and biological characterization of (2R,4S)-1'-acetyl-N-{(1R)-1-[3,5-bis(trifluoromethyl)phenyl]ethyl}-2-(4-fluoro-2-methylphenyl)-N-methyl-4,4'-bipiperidine-1-carboxamide as a new potent and selective neurokinin 1 (NK1) receptor antagonist clinical candidate” (J Med Chem, 2011):
Values belong to the compound of their own block, whether it stands above or below them. Active and inactive are the calls of the source. The calls are words filed in the database; no cut-off is given here.

Experiments:
[1] = test system: Meriones unguiculatus; assay: Inhibition of GR73632-induced foot tapping in orally dosed Mongolian gerbil after 4 hrs; format: functional; details: po, read-out: ID50 (the source's name)
Outline: (§1)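 GR73632 (3 pmol/5 μL) injected icv into the lateral ventricle of Mongolian gerbils; after 1 min recovery, hind foot tapping timed for 3 min (max 180 s). Oral compound or vehicle (10 mL/kg) given 1, 4, 8 or 24 h beforehand, at least seven animals per group.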

[2] = target: Substance-P receptor (Homo sapiens, UniProt P25103); assay: Displacement of [3H]SP from human NK1 receptor expressed in CHO cells by liquid scintillation counting; format: cell-based
Substance-P receptor, sequence (P25103 whole entry): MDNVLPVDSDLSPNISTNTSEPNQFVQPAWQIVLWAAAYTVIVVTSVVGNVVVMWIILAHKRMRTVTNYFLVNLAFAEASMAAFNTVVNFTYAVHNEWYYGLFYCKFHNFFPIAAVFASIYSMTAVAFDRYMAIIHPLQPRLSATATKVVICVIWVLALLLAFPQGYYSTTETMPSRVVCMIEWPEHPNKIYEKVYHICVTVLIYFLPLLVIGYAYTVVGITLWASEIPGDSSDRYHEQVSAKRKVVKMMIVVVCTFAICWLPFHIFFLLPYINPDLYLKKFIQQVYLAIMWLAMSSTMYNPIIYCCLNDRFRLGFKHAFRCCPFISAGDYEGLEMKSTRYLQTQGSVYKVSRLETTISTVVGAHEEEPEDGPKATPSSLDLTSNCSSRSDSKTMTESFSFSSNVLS

[3] = test system: Meriones unguiculatus; assay: Inhibition of GR73632-induced foot tapping in orally dosed Mongolian gerbil after 1 hr; format: functional; details: po, read-out: ID50 (the source's name); outline: as §1
[4] = test system: Rattus norvegicus; assay: Volume of distribution at steady state in rat at 1 mg/kg, iv and po; format: ADME, organism-based; design: dose 1 mg/kg, route oral; details: in vivo
Outline: (§2)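 Rats (n = 6) were dosed at 1 mg/kg iv bolus and po by gavage. Serial blood sampling; plasma obtained by centrifugation, then protein precipitation and HPLC-MS/MS quantitation. PK parameters calculated from plasma concentrations.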

[5] = Half life in marmoset at 1 mg/kg, iv; format: ADME, organism-based, Callithrix jacchus; design: dose 1 mg/kg, route intravenous; details: in vivo
[6] = Half life in mouse at 2 mg/kg, po; format: ADME, organism-based; design: dose 2 mg/kg, route oral; details: in vivo
Outline: (§3)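 Mice given 1 mg/kg iv and 2 mg/kg po using a composite design, three animals per time point (n = 21 per arm). Blood collected at nominal times, plasma prepared by centrifugation and analysed by protein precipitation plus HPLC-MS/MS; parameters derived from plasma concentrations.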

[7] = Volume of distribution at steady state in marmoset at 1 mg/kg, iv; format: ADME, organism-based, Callithrix jacchus; design: dose 1 mg/kg, route intravenous; details: in vivo, read-out: Vdss
[8] = Binding affinity to calcium channel L type dihydropyridine binding site
[9] = Plasma clearance in mouse at 2 mg/kg, po; format: ADME, organism-based; design: dose 2 mg/kg, route oral
[10] = Binding affinity to sodium channel site 2
[11] = Oral bioavailability in mouse at 2 mg/kg; format: ADME, organism-based; details: in vivo; outline: as §3
[12] = test system: Meriones unguiculatus; assay: Toxicity in Mongolian gerbil assessed as abnormal behavior at 0.3 to 1 mg/kg, po; format: organism-based; design: dose 0.3-1 mg/kg, route oral; details: in vivo
Outline: (§4)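 Gerbil social interaction arena, po dosing 1 h pretest (0.1, 0.3, 1.0 mg/kg; 10 mL/kg; 10 per group). Abnormal behaviours noted during the 5 min session; sedation checked as locomotor activity scored by line crossing. Compared with vehicle by one-way ANOVA plus Dunnett's test or paired t test.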

[13] = Bioavailability in cynomolgus monkey at 1 mg/kg, iv; format: ADME, organism-based, Macaca fascicularis; details: in vivo
[14] = Plasma clearance in marmoset at 1 mg/kg, iv; format: ADME, organism-based, Callithrix jacchus; design: dose 1 mg/kg, route intravenous
[15] = Half life […] cynomolgus monkey at 1 mg/kg, iv; format: ADME, organism-based, Macaca fascicularis; design: dose 1 mg/kg, route intravenous; details: in vivo
[16] = test system: Meriones unguiculatus; assay: Antidepressant activity against po dosed Mongolian gerbil assessed as increase in social interaction time; format: functional, organism-based
Outline: (§5)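 Pairs of unfamiliar male Mongolian gerbils (50-70 g), matched for treatment, placed in arena centre; active social interaction (sniffing, following, partner grooming, wrestling) scored for 5 min. Dosing 1 h before test, po at 0.1, 0.3 and 1.0 mg/kg (10 mL/kg), randomized, 10 animals per group. One-way ANOVA with Dunnett's test or paired t test versus vehicle.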

[17] = test system: Meriones unguiculatus; assay: Antidepressant activity against po dosed Mongolian gerbil assessed as increase in social interaction time at 1 mg/kg, po (Rbv = 19+/-1.2seconds); format: functional; outline: as §5
[18] = test system: Meriones unguiculatus; assay: Antidepressant activity against Mongolian gerbil assessed as increase in social interaction time at 0.3 to 1 mg/kg, po; format: functional, organism-based; outline: as §5
[19] = Plasma clearance in dog at 0.5 mg/kg, iv; format: ADME, organism-based, Canis lupus familiaris; design: dose 0.5 mg/kg, route intravenous
Outline: (§6)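 Dog (n = 6), cynomolgus monkey (n = 3) and marmoset (n = 3) received an iv bolus at 0.5 mg/kg and po gavage at 1 mg/kg. Serial blood samples taken, spun to plasma, and assayed after protein precipitation by HPLC-MS/MS; parameters derived from plasma concentrations.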

[20] = Bioavailability in marmoset at 1 mg/kg, iv; format: ADME, organism-based, Callithrix jacchus; details: in vivo
[21] = test system: Mus musculus; assay: Volume of distribution at steady state in mouse at 2 mg/kg, po; format: ADME, organism-based; design: dose 2 mg/kg, route oral; details: in vivo
[22] = target: Sigma non-opioid intracellular receptor 1 (Homo sapiens, UniProt Q99720); assay: Binding affinity to sigma 1 receptor
Sigma non-opioid intracellular receptor 1, sequence (Q99720 whole entry): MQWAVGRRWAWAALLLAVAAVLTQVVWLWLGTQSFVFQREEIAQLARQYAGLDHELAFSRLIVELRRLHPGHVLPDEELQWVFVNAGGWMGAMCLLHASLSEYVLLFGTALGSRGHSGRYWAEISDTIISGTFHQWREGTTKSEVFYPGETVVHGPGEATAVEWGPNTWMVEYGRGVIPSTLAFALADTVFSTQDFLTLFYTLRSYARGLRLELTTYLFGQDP

[23] = Binding affinity to calcium channel L type benzodiazepine binding site
[24] = Plasma clearance in cynomolgus monkey at 1 mg/kg, iv; format: ADME, organism-based, Macaca fascicularis; design: dose 1 mg/kg, route intravenous
[25] = Bioavailability in dog at 0.5 mg/kg, iv; format: ADME, organism-based, Canis lupus familiaris; details: in vivo; outline: as §6
[26] = Volume of distribution at steady state in dog at 0.5 mg/kg, iv; format: ADME, organism-based, Canis lupus familiaris; design: dose 0.5 mg/kg, route intravenous; details: in vivo, read-out: Vdss; outline: as §6
[27] = Half life in rat at 1 mg/kg, iv and po; format: ADME, organism-based; design: dose 1 mg/kg, route oral; details: in vivo; outline: as §2
[28] = test system: Meriones unguiculatus; assay: Toxicity in Mongolian gerbil assessed as locomotor activity at 1 mg/kg, po; format: functional, organism-based; design: dose 1 mg/kg; outline: as §4
[29] = Volume of distribution at steady state in cynomolgus monkey at 1 mg/kg, iv; format: ADME, organism-based, Macaca fascicularis; design: dose 1 mg/kg, route intravenous; details: in vivo, read-out: Vdss
[30] = test system: Meriones unguiculatus; assay: Inhibition of GR73632-induced foot tapping in sc dosed Mongolian gerbil after 1 hr; format: functional; details: read-out: ID50 (the source's name)
Outline: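 Gerbil foot tapping model: icv GR73632 3 pmol/5 μL into the lateral ventricle, tapping recorded for 3 min after 1 min recovery. Compound given sc 1 h before agonist, seven animals per group.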

[31] = Oral bioavailability in rat at 1 mg/kg; format: ADME, organism-based; details: in vivo; outline: as §2
[32] = Half life in dog at 0.5 mg/kg, iv; format: ADME, organism-based, Canis lupus familiaris; design: dose 0.5 mg/kg, route intravenous; details: in vivo; outline: as §6
[33] = test system: Meriones unguiculatus; assay: Inhibition of GR73632-induced foot tapping in orally dosed Mongolian gerbil after 24 hrs; format: functional; details: po, read-out: ID50 (the source's name); outline: as §1
[34] = test system: Meriones unguiculatus; assay: Inhibition of GR73632-induced foot tapping in orally dosed Mongolian gerbil after 8 hrs; format: functional; details: po, read-out: ID50 (the source's name); outline: as §1

Compound: Cc1cc(F)ccc1[C@H]1C[C@@H](NC2CC2)CCN1C(=O)N(C)[C@H](C)c1cc(C(F)(F)F)cc(C(F)(F)F)c1
ED50 [1]: 0.39 mg/kg | Ki [2]: 0.324 nM

Compound: Cc1cc(F)ccc1[C@H]1C[C@@H](N(C)C)CCN1C(=O)N(C)Cc1cc(C(F)(F)F)cc(C(F)(F)F)c1
ED50 [3]: 0.26 mg/kg | Ki [2]: 0.0794 nM

Compound: Cc1cc(F)ccc1[C@H]1CNCCN1C(=O)N(C)[C@H](C)c1cc(C(F)(F)F)cc(C(F)(F)F)c1 [VESTIPITANT]
ED50 [3]: 0.014 mg/kg

Compound: Cc1cc(F)ccc1[C@H]1C[C@H](N2CCCC2)CCN1C(=O)N(C)[C@H](C)c1cc(C(F)(F)F)cc(C(F)(F)F)c1
ED50 [1]: > 1 mg/kg | Ki [2]: 0.2 nM

Compound: Cc1cc(F)ccc1[C@H]1C[C@@H](N2CCC2)CCN1C(=O)N(C)[C@H](C)c1cc(C(F)(F)F)cc(C(F)(F)F)c1
Ki [2]: 0.178 nM

Compound: Cc1cc(F)ccc1[C@H]1C[C@@H](N2CCCC2)CCN1C(=O)N(C)[C@H](C)c1cc(C(F)(F)F)cc(C(F)(F)F)c1
ED50 [3]: 0.92 mg/kg | Ki [2]: 0.141 nM

Compound: CC(=O)N1CCN([C@@H]2CCN(C(=O)N(C)[C@H](C)c3cc(C(F)(F)F)cc(C(F)(F)F)c3)[C@@H](c3ccc(F)cc3C)C2)CC1
ED50 [3]: > 0.3 mg/kg

Compound: Cc1cc(F)ccc1[C@H]1C[C@@H](N2CCCC2)CCN1C(=O)N(C)Cc1cc(C(F)(F)F)cc(C(F)(F)F)c1
ED50 [3]: 0.3 mg/kg | Ki [2]: 0.275 nM

Compound: CN[C@H]1CCN(C(=O)N(C)Cc2cc(C(F)(F)F)cc(C(F)(F)F)c2)[C@@H](c2ccc(F)cc2C)C1
Ki [2]: 0.2 nM

Compound: Cc1cc(F)ccc1[C@H]1C[C@@H](NC2CCC2)CCN1C(=O)N(C)[C@H](C)c1cc(C(F)(F)F)cc(C(F)(F)F)c1
Ki [2]: 0.17 nM

Compound: CC(=O)N1CCN([C@H]2CCN(C(=O)N(C)Cc3cc(C(F)(F)F)cc(C(F)(F)F)c3)[C@@H](c3ccc(F)cc3C)C2)CC1
ED50 [3]: 0.09 mg/kg | Ki [2]: 0.117 nM

More lines, main results first:

Ki [2]: 0.24 nM
Compound: Cc1cc(F)ccc1[C@H]1C[C@@H](N(C)C)CCN1C(=O)N(C)[C@H](C)c1cc(C(F)(F)F)cc(C(F)(F)F)c1
ED50 [3]: 0.9 mg/kg

Ki [2]: 0.646 nM
Compound: Cc1cc(F)ccc1[C@H]1C[C@H](N2CCC2)CCN1C(=O)N(C)[C@H](C)c1cc(C(F)(F)F)cc(C(F)(F)F)c1

Ki [2]: 0.933 nM
Compound: Cc1cc(F)ccc1[C@H]1C[C@H](N(C)C)CCN1C(=O)N(C)[C@H](C)c1cc(C(F)(F)F)cc(C(F)(F)F)c1

Ki [2]: 0.0813 nM
Compound: Cc1cc(F)ccc1[C@H]1C[C@@H](N2CCC2)CCN1C(=O)N(C)Cc1cc(C(F)(F)F)cc(C(F)(F)F)c1
ED50 [1]: 0.13 mg/kg

Ki [2]: 0.209 nM
Compound: COCCN[C@H]1CCN(C(=O)N(C)[C@H](C)c2cc(C(F)(F)F)cc(C(F)(F)F)c2)[C@@H](c2ccc(F)cc2C)C1

Vdss [4]: 3.2 L/kg | half-life [5]: 102 min | half-life [6]: 66 min | Vd [7]: 3.1 L/kg | Ki [8]: 6.58 µM | CL/F [9]: 120 mL/min/kg | Ki [10]: 4.22 µM | bioavailability [11]: 21% | bioavailability [13]: 8% | clearance [14]: 29 mL/min/kg | half-life [15]: 126 min | clearance [19]: 10 mL/min/kg | bioavailability [20]: 14% | Vdss [21]: 4 L/kg | Ki [22]: 2980 nM | Ki [23]: 8.78 µM | clearance [24]: 26 mL/min/kg | bioavailability [25]: 34% | Vd [26]: 1.9 L/kg | half-life [27]: 108 min | Vd [29]: 3 L/kg | bioavailability [31]: 8% | half-life [32]: 270 min
Compound: CC(=O)N1CCN([C@H]2CCN(C(=O)N(C)[C@H](C)c3cc(C(F)(F)F)cc(C(F)(F)F)c3)[C@@H](c3ccc(F)cc3C)C2)CC1 [CASOPITANT]
Activity [12]: Non-toxic | Activity [16]: Dose-dependent effect | ED50 [3]: 0.08 mg/kg | Time [17]: 36.6 s | Activity [18]: Active | Activity [28]: Not toxic | ED50 [30]: 0.05 mg/kg | ED50 [33]: 1.1 mg/kg | ED50 [34]: 0.19 mg/kg
